According to ChEMBL document CHEMBL3817782, “Synthesis, Structural Elucidation, and Biological Evaluation of NSC12, an Orally Available Fibroblast Growth Factor (FGF) Ligand Trap for the Treatment of FGF-Dependent Lung Tumors” (J Med Chem, 2016):
≈ marks a conversion by molar mass, not a printed value. Calls of active or inactive are those of the source. The rule behind the calls is not given here.

Tests used:
[1] = target: T1, Fibroblast growth factor 2 (Homo sapiens, UniProt P09038); assay: Inhibition of human recombinant FGF2 assessed as reduction in HSPG/FGF2/[…] interaction by measuring FGF2 mediated […]-CHO-flg-1A-luc cell to CHO-K1 cell adhesion incubated for 2 hrs by luciferase assay; type: cell-based
T1 sequence (P09038 143-288 limits assumed): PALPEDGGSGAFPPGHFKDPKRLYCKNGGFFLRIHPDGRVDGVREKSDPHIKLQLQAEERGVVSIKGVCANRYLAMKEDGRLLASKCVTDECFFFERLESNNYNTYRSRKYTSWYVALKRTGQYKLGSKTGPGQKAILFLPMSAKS
Method in brief: (§1)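 Wild-type CHO-K1 monolayers fixed in 3% glutaraldehyde for 2 h at 4 °C, quenched with 0.1 M glycine. A745-CHO-flg-1A-luc cells (50 000 cells/cm²) added in serum-free medium plus 10 mM EDTA, with or without 30 ng/mL FGF2, plus increasing compound concentrations in 3% DMSO. Incubated 2 h at 37 °C. Unattached cells washed off; bound-cell luciferase measured. Triplicates.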

[2] = Antiproliferative activity against mouse LLC cells incubated for 48 hrs by PI-staining based flow cytometry; type: functional, cell-based; conditions: Lewis lung carcinoma
Method in brief: (§2)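 LLC cells kept in DMEM plus 10% heat-inactivated FBS and cultured 48 h with compound in medium plus 1% DMSO final. PI-negative viable cells counted by flow cytometry to give absolute counts.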

NCI-H520 [3] = assay: Antiproliferative activity against human NCI-H520 cells incubated for 72 hrs by PI-staining based flow cytometry; type: functional, cell-based; conditions: NCI-H520, 72 h
Method in brief: (§3)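 H520 cells kept in RPMI plus 10% FBS and cultured 72 h with compound in medium plus 1% DMSO final. Viable PI-negative cells counted by flow cytometry, with absolute counts from the analyzer's counting function.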

Lewis lung carcinoma [4] = assay: Antiangiogenic activity against mouse LLC cells xenografted in C57BL/6 mouse assessed as pale appearance at 7.5 mg/kg administered as oral gavage for 7 days daily; type: functional, organism-based
Method in brief: (§4)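 Eight-week-old C57BL/6 mice given 5 × 10^5 LLC cells sc in the dorsolateral flank in PBS. Dosing started once tumors were palpable: 7.5 mg/kg or vehicle daily by gavage in DMSO/H2O (1:1). Tumors measured in two dimensions, volume taken as (D × d²)/2. At the end, tumors harvested, weighed and photographed. Body weight and clinical signs followed throughout.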

[5] = target: T1, Fibroblast growth factor 2; assay: Binding affinity to human recombinant FGF2 at 8 to 150 uM treated for 4 mins measured after 10 mins by surface plasmon resonance spectroscopic analysis
Method in brief: (§5)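 Human recombinant FGF2 (20 μg/mL in 10 mM sodium acetate, pH 6.0) coupled to an EDC/NHS-activated CM5 chip, with an ethanolamine-blocked dextran reference cell. Compounds injected at 8–150 μM for 4 min (30 μL/min), then 10 min dissociation. Apparent Kd taken from dose-dependent binding. Samples in PBS with 3% DMSO.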

[6] = Kinetic solubility in 3% DMSO solution in PBS up to 30 uM stirred for 5 mins by HPLC-MS/MS analysis; type: physicochemical; conditions: buffer
Method in brief: (§6)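 Fresh DMSO stocks diluted into PBS to nominal 100, 44, 29, 16 and 8.9 μM, 3% DMSO final. Stirred 5 min (250 rpm, rt), centrifuged to remove undissolved material. Supernatant diluted 1:100 in MeCN containing internal standard (100 nM) and quantified by HPLC–ESI-MS/MS.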

[7] = target: T1, Fibroblast growth factor 2; assay: Inhibition of human recombinant FGF2 assessed as reduction in HSPG/FGF2/[…] interaction by measuring FGF2 mediated […]-CHO-flg-1A-luc cell to CHO-K1 cell adhesion at 100 uM incubated for 2 hrs by luciferase assay; type: cell-based; method in brief: as §1
[8] = target: T1, Fibroblast growth factor 2; assay: Inhibition of human recombinant FGF2 assessed as suppression of FGFR1 phosphorylation in mouse LLC cells at 100 uM incubated for 20 mins by Western blot analysis; type: cell-based
Method in brief: (§7)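 LLC cells stimulated with FGF2 (30 ng/mL) with or without compound in medium plus 3% DMSO for 20 min. Cells lysed in RIPA buffer with 1% Triton X-100, 0.2% Brij and 1 mM orthovanadate. Immunoblotted with anti-phospho-FGFR1, with β-actin as loading control.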

Lewis lung carcinoma [9] = assay: Antiproliferative activity against mouse LLC cells at 0.3 to 10 uM incubated for 48 hrs by PI-staining based flow cytometry; type: functional, cell-based; method in brief: as §2
NCI-H520 [10] = assay: Antiproliferative activity against human NCI-H520 cells at 0.3 to 10 uM incubated for 72 hrs by PI-staining based flow cytometry; type: functional, cell-based; method in brief: as §3
[11] = Kinetic solubility in DMEM buffer/1% DMSO assessed as recovered drug level at 10 uM after 4 hrs by HPLC-MS/MS analysis; type: physicochemical; conditions: DMEM buffer with 1% DMSO; read-out: Drug recovery
Method in brief: (§8)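 Fresh DMSO stocks added 1:100 to DMEM plus 0.4% FBS, giving nominal 10, 6 or 3 μM and 1% DMSO final. Stirred 4 h (250 rpm, rt), centrifuged, supernatant diluted 1:100 in MeCN with internal standard. Quantified by HPLC–MS/MS.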

[12] = Dissociation constant, pKa of the compound in methanol-water mixture at 25 +/- 1 degC by potentiometric pH-metric method; type: physicochemical
Method in brief: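 Potentiometric pH-metric titration in methanol–water mixtures from 40 to 10%. Aqueous pKa extrapolated. Titration curves fitted by nonlinear multiparametric analysis.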

[13] = Kinetic solubility in DMEM buffer at 10 uM after 4 hrs in presence of EDTA by HPLC-MS/MS analysis; type: physicochemical; conditions: DMEM buffer with EDTA; read-out: Kinetic_solubility
Method in brief: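 10 μM (nominal) in DMEM plus 0.4% FBS with 2 mM EDTA and 1% DMSO final. Stirred 4 h (250 rpm, rt), then centrifuged. Supernatant diluted 1:100 in MeCN with internal standard and measured by HPLC–MS/MS. Mean of recovered concentration reported with ±.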

[14] = Kinetic solubility in DMEM buffer/1% DMSO assessed as recovered drug level at 6 uM after 4 hrs by HPLC-MS/MS analysis; type: physicochemical; conditions: DMEM buffer with 1% DMSO; read-out: Drug recovery; method in brief: as §8
[15] = Kinetic solubility in DMEM buffer/1% DMSO assessed as recovered drug level at 3 uM after 4 hrs by HPLC-MS/MS analysis; type: physicochemical; conditions: DMEM buffer with 1% DMSO; read-out: Drug recovery; method in brief: as §8
Lewis lung carcinoma [16] = assay: Antitumor activity against mouse LLC cells xenografted in C57BL/6 mouse assessed as tumor growth inhibition at 7.5 mg/kg administered as oral gavage for 7 days daily relative to vehicle-treated control; type: functional, organism-based; method in brief: as §4
Mus musculus [17] = assay: Toxicity in C57BL/6 mouse xenografted with mouse LLC cells assessed as effect on body weight at 7.5 mg/kg administered as oral gavage for 7 days daily; type: organism-based; conditions: in vivo, 168 h; method in brief: as §4
Mus musculus [18] = assay: Toxicity in C57BL/6 mouse xenografted with mouse LLC cells assessed as effect on clinical parameters at 7.5 mg/kg administered as oral gavage for 7 days daily; type: organism-based; conditions: in vivo, 168 h; method in brief: as §4
[19] = Plasma concentration in C57BL/6 mouse at 7.5 mg/kg administered as single dose measured after 30 mins; type: ADME, organism-based
Method in brief: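 Eight-week-old mice given 7.5 mg/kg orally, with blood drawn 30 min, 2 h and 8 h later. Plasma proteins precipitated with acetonitrile containing internal standard (1:2). Analyte quantified by HPLC–ESI-MS/MS against calibration curves in spiked blank mouse plasma (linear 1–500 nM, LOQ 1 nM). Extraction recovery 90–95%.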

[20] = Kinetic solubility in 3% DMSO solution in PBS at 44 to 100 uM stirred for 5 mins by HPLC-MS/MS analysis; type: physicochemical; conditions: buffer; method in brief: as §6
[21] = target: T1, Fibroblast growth factor 2; assay: Binding affinity to human recombinant FGF2 treated for 4 mins measured after 10 mins by surface plasmon resonance spectroscopic analysis; method in brief: as §5
[22] = target: T1, Fibroblast growth factor 2; assay: Inhibition of human recombinant FGF2 assessed as suppression of FGF2-stimulated FGFR1 phosphorylation in mouse LLC cells at 25 uM incubated for 20 mins by Western blot analysis; type: cell-based; method in brief: as §7

SMILES	IC50 [1]	IC50 [2]	IC50 (NCI-H520 [3])	Activity (Lewis lung carcinoma [4])	Kinetic_solubility [6]	solubility kinetic at 4 h, 10 µM [11]	pKa [12]	TGI (Lewis lung carcinoma [16])	Activity (Mus musculus [17])	Activity (Mus musculus [18])	concentration at 0.5 h [19]	other results
C[C@]12CC[C@H]3[C@@H](CC=C4C[C@@H](O)CC[C@@]43C)[C@@H]1CC[C@@H]2C(O)CC(O)(C(F)(F)F)C(F)(F)F (some centres undefined)	10 µM	2 µM	4.1 µM	Active								
C[C@]12CC[C@H]3[C@@H](CC=C4C[C@@H](O)CC[C@@]43C)[C@@H]1CC[C@@H]2[C@H](O)CC(O)(C(F)(F)F)C(F)(F)F					Insoluble	2.1 µM (≈ 1.02 µg/mL)	9.08	inactive	Non-toxic	Non-toxic	128 nM	Activity [5]: inactive; inhibition [7]: inactive; inhibition [8]: inactive; Activity (Lewis lung carcinoma [9]): inactive; Activity (NCI-H520 [10]): inactive; solubility kinetic at 4 h, 10 µM [13]: 1.73 µM; solubility kinetic at 4 h, 6 µM [14]: 1.7 µM (≈ 0.824 µg/mL); solubility kinetic at 4 h, 3 µM [15]: 1.4 µM (≈ 0.678 µg/mL)
C[C@]12CC[C@H]3[C@@H](CC=C4C[C@@H](O)CC[C@@]43C)[C@@H]1CC[C@@H]2[C@@H](O)CC(O)(C(F)(F)F)C(F)(F)F	10 µM	2 µM	4.1 µM	Active	soluble	10.7 µM (≈ 5.18 µg/mL)	9.04	Active	Non-toxic	Non-toxic	316 nM	Kinetic_solubility [20]: Insoluble; Activity [21]: Dose-dependent effect; Kd [21]: 40 µM; inhibition [22]: Active
